Test results reported in ChEMBL document CHEMBL5696444 (Nat Commun, 2017).
The source made the active and inactive calls. The calls are words filed in the database; no cut-off is given here.

Assays:
HCT-116 [1] = experiment: Induction of cell cycle arrest in human HCT-116 cells assessed as G0/G1 phase at 5 uM incubated for 24 hrs by flow cytometry analysis (Rvb=35.7%); format: functional
[2] = target: Dual specificity protein kinase CLK3 (Homo sapiens) (UniProt P49761); experiment: Inhibition of CLK3 (unknown origin) at 1110 nM in the presence of ATP by Kinome scan method relative to control; settings: time > 6.0 hrs
[3] = target: Tyrosine-protein kinase JAK2 (Homo sapiens) (UniProt O60674); experiment: Inhibition of JAK2 (unknown origin) at 100 nM in the presence of ATP by Kinome scan method relative to control
HCT-116 [4] = experiment: Induction of apoptosis in human HCT-116 cells assessed as late apoptosis at 5 uM incubated for > 6 hrs by annexin V/PI staining based analysis (Rvb=6.12%); format: functional
HCT-116 [5] = experiment: Induction of cell cycle arrest in human HCT-116 cells assessed as G0/G1 phase at 0.1 uM incubated for 6 hrs by flow cytometry analysis (Rvb=35.0%); format: functional
HCT-116 [6] = experiment: Induction of apoptosis in human HCT-116 cells assessed as early apoptosis at 1 uM incubated for > 6 hrs by annexin V/PI staining based analysis (Rvb=3.29%); format: functional
[7] = target: Mitogen-activated protein kinase 14 (Homo sapiens) (UniProt Q16539); experiment: Inhibition of MAPK14 (unknown origin) at 100 nM in the presence of ATP by Kinome scan method relative to control
Sequence of Mitogen-activated protein kinase 14 (Homo sapiens) (Q16539 whole entry): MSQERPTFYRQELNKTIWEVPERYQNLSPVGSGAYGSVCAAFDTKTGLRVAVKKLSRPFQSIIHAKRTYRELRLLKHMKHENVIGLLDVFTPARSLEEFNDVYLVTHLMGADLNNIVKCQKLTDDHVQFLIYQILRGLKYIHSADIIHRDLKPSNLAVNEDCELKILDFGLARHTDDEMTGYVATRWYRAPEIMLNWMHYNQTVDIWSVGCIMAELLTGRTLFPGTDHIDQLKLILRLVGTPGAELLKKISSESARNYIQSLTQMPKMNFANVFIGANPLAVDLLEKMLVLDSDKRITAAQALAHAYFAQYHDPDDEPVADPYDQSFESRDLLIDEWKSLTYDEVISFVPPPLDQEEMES

[8] = target: Dual specificity protein kinase CLK1 (Homo sapiens) (UniProt P49759); experiment: Inhibition of CLK (unknown origin) in human HCT-116 cells assessed as decrease in SRSF6 phosphorylation level at 0.5 to 1.0 uM incubated for 6 hrs by immunoblot analysis; format: cell-based; settings: dose 0.5-1 µM
Sequence of Dual specificity protein kinase CLK1 (Homo sapiens) (P49759 whole entry, looked up, canonical isoform): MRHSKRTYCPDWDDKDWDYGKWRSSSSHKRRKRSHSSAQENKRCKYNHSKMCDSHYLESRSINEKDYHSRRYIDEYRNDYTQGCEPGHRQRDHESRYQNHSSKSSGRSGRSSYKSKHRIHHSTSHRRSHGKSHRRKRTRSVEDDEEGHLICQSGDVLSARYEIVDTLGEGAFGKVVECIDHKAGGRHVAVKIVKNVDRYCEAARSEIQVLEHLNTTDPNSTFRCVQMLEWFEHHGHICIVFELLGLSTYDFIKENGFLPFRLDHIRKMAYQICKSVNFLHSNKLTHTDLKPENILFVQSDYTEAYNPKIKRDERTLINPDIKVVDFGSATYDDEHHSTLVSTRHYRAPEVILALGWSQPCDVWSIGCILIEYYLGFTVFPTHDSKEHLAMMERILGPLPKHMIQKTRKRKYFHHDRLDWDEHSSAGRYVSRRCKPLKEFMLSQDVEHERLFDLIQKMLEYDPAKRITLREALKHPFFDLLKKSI

[9] = target: Protein kinase C alpha type (Homo sapiens) (UniProt P17252); experiment: Inhibition of PRKCA (unknown origin) at 100 nM in the presence of ATP by Kinome scan method relative to control
HCT-116 [10] = experiment: Induction of apoptosis in human HCT-116 cells assessed as early apoptosis at 0.1 uM incubated for > 6 hrs by annexin V/PI staining based analysis (Rvb=3.29%); format: functional
HCT-116 [11] = experiment: Cytotoxicity against human HCT-116 cells assessed as inhibition of cell viability incubated for > 24 hrs; format: functional
[12] = target: Dual specificity protein kinase CLK1 (Homo sapiens) (UniProt P49759); experiment: Inhibition of CLK (unknown origin) in human 184-hTERT cells assessed as induction in alternative splicing effect in S6K canonical isoform incubated for 6 hrs by RT-PCR analysis; format: cell-based; settings: dose 0.2-5 µM
Summary of the method: (§1)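 Cells exposed to graded T3 concentrations for 6 h (chosen to avoid cytotoxicity), with a DMSO vehicle control. Total RNA was reverse-transcribed with oligo-dT primers. Targeted splice or conjoined-gene products were quantified by real-time qPCR or by targeted next-generation sequencing. Conjoined-gene isoform expression was normalized to a sequenced housekeeping gene.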

[13] = target: Serine/threonine-protein kinase Nek2 (Homo sapiens) (UniProt P51955); experiment: Inhibition of NEK2 (unknown origin) at 1000 nM in the presence of ATP by Kinome scan method relative to control
[14] = target: Ribosomal protein S6 kinase beta-1 (Homo sapiens) (UniProt P23443); experiment: Inhibition of RPS6KB1 (unknown origin) at 1000 nM in the presence of ATP by Kinome scan method relative to control
HCT-116 [15] = experiment: Induction of cell cycle arrest in human HCT-116 cells assessed as sub G0/G1 phase at 1 uM incubated for 6 hrs by flow cytometry analysis (Rvb=1.6%); format: functional
[16] = target: Serine/threonine-protein kinase B-raf (Homo sapiens) (UniProt P15056); experiment: Inhibition of BRAF (unknown origin) at 1000 nM in the presence of ATP by Kinome scan method relative to control
Sequence of Serine/threonine-protein kinase B-raf (Homo sapiens) (P15056 whole entry): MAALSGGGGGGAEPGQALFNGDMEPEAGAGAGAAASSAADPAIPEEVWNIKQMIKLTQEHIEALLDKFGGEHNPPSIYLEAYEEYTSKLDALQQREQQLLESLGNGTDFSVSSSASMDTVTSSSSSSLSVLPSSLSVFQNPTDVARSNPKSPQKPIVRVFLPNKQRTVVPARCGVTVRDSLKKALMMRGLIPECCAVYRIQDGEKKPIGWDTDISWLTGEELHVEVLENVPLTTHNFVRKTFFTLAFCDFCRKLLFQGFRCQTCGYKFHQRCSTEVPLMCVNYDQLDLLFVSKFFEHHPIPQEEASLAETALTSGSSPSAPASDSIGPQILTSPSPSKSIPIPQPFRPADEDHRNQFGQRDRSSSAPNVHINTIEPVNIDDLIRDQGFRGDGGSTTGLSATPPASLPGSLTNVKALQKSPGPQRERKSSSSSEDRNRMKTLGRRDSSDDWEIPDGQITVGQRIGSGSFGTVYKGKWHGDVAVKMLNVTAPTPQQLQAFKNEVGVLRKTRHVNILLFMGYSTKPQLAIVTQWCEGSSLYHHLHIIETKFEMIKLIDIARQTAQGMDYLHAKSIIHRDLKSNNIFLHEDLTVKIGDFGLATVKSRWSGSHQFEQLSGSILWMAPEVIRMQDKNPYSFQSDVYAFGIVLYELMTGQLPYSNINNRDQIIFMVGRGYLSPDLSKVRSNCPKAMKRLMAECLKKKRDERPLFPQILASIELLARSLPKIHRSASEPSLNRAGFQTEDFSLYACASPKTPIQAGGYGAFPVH

[17] = target: Dual specificity protein kinase CLK1 (Homo sapiens) (UniProt P49759); experiment: Inhibition of CLK1 (unknown origin) at 1110 nM in the presence of ATP by Kinome scan method relative to control; settings: time > 6.0 hrs
[18] = target: Serine/threonine-protein kinase B-raf (Homo sapiens) (UniProt P15056); experiment: Inhibition of BRAF (unknown origin) at 100 nM in the presence of ATP by Kinome scan method relative to control
[19] = target: Dual specificity tyrosine-phosphorylation-regulated kinase 1A (Homo sapiens, UniProt Q13627); experiment: Inhibition of DYRK1A (unknown origin) at 1110 nM in the presence of ATP by Kinome scan method relative to control; settings: time > 6.0 hrs
HCT-116 [20] = experiment: Induction of apoptosis in human HCT-116 cells assessed as viable cells at 5 uM incubated for > 6 hrs by annexin V/PI staining based analysis (Rvb=90.04%); format: functional; settings: read-out: Activity
[21] = target: Homeodomain-interacting protein kinase 1 (Homo sapiens) (UniProt Q86Z02); experiment: Inhibition of HIPK1 (unknown origin) at 1000 nM in the presence of ATP by Kinome scan method relative to control
Sequence of Homeodomain-interacting protein kinase 1 (Homo sapiens) (Q86Z02 whole entry, looked up): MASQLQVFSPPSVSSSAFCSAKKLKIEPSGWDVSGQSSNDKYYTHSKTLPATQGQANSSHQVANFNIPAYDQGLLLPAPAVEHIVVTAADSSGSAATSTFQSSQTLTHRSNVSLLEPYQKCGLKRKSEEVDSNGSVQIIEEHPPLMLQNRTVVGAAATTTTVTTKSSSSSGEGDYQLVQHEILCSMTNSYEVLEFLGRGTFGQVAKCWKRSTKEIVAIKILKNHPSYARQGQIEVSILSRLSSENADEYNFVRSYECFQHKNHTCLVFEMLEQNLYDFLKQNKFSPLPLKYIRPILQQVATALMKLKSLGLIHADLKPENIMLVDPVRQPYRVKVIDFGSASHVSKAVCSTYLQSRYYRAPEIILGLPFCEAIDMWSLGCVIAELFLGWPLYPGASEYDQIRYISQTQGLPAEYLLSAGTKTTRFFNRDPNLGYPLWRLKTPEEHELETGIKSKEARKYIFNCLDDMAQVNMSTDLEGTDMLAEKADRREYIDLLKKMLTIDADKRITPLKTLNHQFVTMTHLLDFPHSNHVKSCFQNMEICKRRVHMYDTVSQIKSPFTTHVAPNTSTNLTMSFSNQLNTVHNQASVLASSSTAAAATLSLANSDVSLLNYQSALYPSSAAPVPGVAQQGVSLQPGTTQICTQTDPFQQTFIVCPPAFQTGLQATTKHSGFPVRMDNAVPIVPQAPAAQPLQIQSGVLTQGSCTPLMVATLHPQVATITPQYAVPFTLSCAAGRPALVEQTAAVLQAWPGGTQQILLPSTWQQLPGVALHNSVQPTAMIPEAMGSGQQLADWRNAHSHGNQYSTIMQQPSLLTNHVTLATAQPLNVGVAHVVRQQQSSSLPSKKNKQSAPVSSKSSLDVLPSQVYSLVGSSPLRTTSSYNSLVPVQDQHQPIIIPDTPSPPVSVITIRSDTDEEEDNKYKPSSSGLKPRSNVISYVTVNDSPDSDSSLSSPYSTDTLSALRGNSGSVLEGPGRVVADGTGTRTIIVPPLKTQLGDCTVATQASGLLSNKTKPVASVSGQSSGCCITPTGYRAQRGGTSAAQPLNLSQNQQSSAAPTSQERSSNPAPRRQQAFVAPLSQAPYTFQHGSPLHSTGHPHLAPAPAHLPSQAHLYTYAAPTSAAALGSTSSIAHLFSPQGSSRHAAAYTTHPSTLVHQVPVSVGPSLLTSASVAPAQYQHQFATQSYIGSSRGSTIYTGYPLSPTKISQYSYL

[22] = target: Cyclin-dependent kinase 1/cyclin B1 (Homo sapiens) (UniProt P06493+P14635); experiment: Inhibition of CDK1/cyclin B (unknown origin) at 1000 nM in the presence of ATP by Kinome scan method relative to control; format: protein-complex assay
Sequence of Cyclin-dependent kinase 1/cyclin B1 (Homo sapiens) (P06493 whole entry, looked up): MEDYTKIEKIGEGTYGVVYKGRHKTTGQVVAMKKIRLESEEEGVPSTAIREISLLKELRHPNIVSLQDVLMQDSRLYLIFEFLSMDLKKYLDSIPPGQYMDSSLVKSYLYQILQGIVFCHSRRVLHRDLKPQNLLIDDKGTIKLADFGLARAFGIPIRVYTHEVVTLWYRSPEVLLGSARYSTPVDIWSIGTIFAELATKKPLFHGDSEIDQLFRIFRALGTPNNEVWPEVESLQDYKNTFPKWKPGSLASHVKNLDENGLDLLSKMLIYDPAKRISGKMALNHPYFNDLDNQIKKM
Sequence of Cyclin-dependent kinase 1/cyclin B1 (Homo sapiens) (P14635 whole entry, looked up): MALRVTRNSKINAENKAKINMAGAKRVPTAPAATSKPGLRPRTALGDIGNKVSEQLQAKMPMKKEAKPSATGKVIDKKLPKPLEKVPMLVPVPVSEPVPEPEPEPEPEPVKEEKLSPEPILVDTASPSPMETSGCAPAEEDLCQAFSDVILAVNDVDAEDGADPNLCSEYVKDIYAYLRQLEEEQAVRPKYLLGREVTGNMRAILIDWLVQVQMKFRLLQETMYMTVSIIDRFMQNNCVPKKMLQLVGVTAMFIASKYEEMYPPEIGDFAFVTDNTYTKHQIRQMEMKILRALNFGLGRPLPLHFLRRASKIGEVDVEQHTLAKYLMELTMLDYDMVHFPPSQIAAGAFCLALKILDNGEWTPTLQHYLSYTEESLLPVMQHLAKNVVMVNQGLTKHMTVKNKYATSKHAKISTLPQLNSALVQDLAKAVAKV

[23] = target: 3-phosphoinositide-dependent protein kinase 1 (PDPK1) (Homo sapiens) (UniProt O15530); experiment: Inhibition of PDK1 Direct (unknown origin) at 100 nM in the presence of ATP by Kinome scan method relative to control
[24] = Stability of compound in tissue culture medium assessed as remaining parent compound at 5.38 uM incubated for 24 hrs; format: physicochemical; settings: read-out: Stability
[25] = target: MAP kinase-activated protein kinase 2 (Homo sapiens) (UniProt P49137); experiment: Inhibition of MAPKAPK2 (unknown origin) at 100 nM in the presence of ATP by Kinome scan method relative to control
[26] = target: Proto-oncogene tyrosine-protein kinase ROS (Homo sapiens) (UniProt P08922); experiment: Inhibition of ROS1 (unknown origin) at 1000 nM in the presence of ATP by Kinome scan method relative to control
[27] = target: Glycogen synthase kinase-3 beta (Homo sapiens) (UniProt P49841); experiment: Inhibition of GSK3B (unknown origin) at 100 nM in the presence of ATP by Kinome scan method relative to control
[28] = target: Casein kinase I isoform delta (Homo sapiens) (UniProt P48730); experiment: Inhibition of CSNK1D (unknown origin) at 1000 nM in the presence of ATP by Kinome scan method relative to control
[29] = target: Dual specificity protein kinase CLK1 (Homo sapiens) (UniProt P49759); experiment: Inhibition of CLK (unknown origin) in human 184-hTERT cells assessed as induction in alternative splicing effect in RBM25-PSEN1 level incubated for 6 hrs by RT-PCR analysis; format: cell-based; settings: dose 0.2-5 µM; summary of the method: as §1
HCT-116 [30] = experiment: Induction of cell cycle arrest in human HCT-116 cells assessed as G2/M phase at 1 uM incubated for 6 hrs by flow cytometry analysis (Rvb=25.8%); format: functional
[31] = target: AMP-activated protein kinase (AMPK) alpha-1/beta-1/gamma-1 (Homo sapiens) (UniProt P54619+Q9Y478+Q13131); experiment: Inhibition of AMPK A1/B1/G1 (unknown origin) at 1000 nM in the presence of ATP by Kinome scan method relative to control; format: protein-complex assay
Sequence of AMP-activated protein kinase (AMPK) alpha-1/beta-1/gamma-1 (Homo sapiens) (P54619 whole entry): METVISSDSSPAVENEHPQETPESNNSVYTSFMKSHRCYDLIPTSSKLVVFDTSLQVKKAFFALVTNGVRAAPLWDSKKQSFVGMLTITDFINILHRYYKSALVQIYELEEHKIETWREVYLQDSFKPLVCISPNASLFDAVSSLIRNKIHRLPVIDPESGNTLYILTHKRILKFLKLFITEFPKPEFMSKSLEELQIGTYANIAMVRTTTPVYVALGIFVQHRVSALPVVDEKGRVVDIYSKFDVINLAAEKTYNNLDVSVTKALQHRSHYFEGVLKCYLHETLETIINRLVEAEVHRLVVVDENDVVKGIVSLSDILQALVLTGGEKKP
Sequence of AMP-activated protein kinase (AMPK) alpha-1/beta-1/gamma-1 (Homo sapiens) (Q13131 whole entry partner): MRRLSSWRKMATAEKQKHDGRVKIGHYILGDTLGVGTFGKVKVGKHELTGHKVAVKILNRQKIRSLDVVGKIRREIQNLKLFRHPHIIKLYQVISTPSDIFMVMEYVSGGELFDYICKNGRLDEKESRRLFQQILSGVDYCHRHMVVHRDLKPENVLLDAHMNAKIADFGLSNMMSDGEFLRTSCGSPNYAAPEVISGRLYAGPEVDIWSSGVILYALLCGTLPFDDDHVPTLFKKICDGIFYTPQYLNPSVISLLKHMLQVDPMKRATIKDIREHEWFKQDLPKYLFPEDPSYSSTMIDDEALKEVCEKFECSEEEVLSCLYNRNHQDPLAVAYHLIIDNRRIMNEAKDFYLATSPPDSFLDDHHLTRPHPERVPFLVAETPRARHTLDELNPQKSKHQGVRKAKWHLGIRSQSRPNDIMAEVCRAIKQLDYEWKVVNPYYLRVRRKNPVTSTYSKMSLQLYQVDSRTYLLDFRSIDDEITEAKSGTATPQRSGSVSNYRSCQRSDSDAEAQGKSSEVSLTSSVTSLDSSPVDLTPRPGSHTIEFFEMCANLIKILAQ
Sequence of AMP-activated protein kinase (AMPK) alpha-1/beta-1/gamma-1 (Homo sapiens) (Q9Y478 2-270 partner limits assumed): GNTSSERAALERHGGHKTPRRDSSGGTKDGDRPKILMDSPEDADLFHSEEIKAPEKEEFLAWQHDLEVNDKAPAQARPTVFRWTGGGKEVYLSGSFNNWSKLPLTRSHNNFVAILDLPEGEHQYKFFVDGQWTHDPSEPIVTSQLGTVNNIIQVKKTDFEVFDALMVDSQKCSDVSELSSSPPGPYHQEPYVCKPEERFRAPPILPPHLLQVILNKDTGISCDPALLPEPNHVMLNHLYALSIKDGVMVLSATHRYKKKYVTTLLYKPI

`CN1CCN(C(=O)C(C)(C)c2ccc(C(=O)Nc3cn4cc(-c5ccncc5)ccc4n3)cc2)CC1` [T3-CLK] showed an Activity (HCT-116 [1]) of 13.3%, an inhibition [2] of 89% and an inhibition [3] of -7%. For the same molecule, the Activity (HCT-116 [4]) was 8.23%, the Activity (HCT-116 [5]) was 24% and the Activity (HCT-116 [6]) was 3.4%. The inhibition [7] was 5%, the inhibition [8] was “Active” and the inhibition [9] was 4%. For the same molecule, the Activity (HCT-116 [10]) was 3.11%, the GI (HCT-116 [11]) was 0.133 µM and the inhibition [12] was “Dose-Dependent Effect”. The inhibition [13] was 24%, the inhibition [14] was 1% and the Activity (HCT-116 [15]) was 1.5%. The inhibition [16] was 17%, the inhibition [17] was 99% and the inhibition [18] was 9%. For the same molecule, the inhibition [19] was 97%, the viability at 5 µM (HCT-116 [20]) was 86.6% and the inhibition [21] was 3%. For the same molecule, the inhibition [22] was 7%, the inhibition [23] was -1% and the remaining at 24 h, 5.38 µM [24] was 98.8%. For the same molecule, the inhibition [25] was 4%, the inhibition [26] was 0% and the inhibition [27] was -3%. The inhibition [28] was 4%, the inhibition [29] was “Dose-Dependent Effect” and the Activity (HCT-116 [30]) was 34.6%. For the same molecule, the inhibition [31] was 0%.
